Rows were chosen to be rich in hits. Some 1.5% of all compounds tested hit in one or more screens of this group.
SENP1 FRET inh: inhibitors of human SENP1 SUMO protease catalytic domain; 360,000 tested, 0.21% active; AID 624204; recombinant SENP1 catalytic domain, CyPet-SUMO1-YPet FRET cleavage; inhibition, % at 10 µM; Q9P0U3;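 active = inhibition at least 30% at 10 µM, raw YFP signal under a set limit, fluorescence ratio 0.5 to 1.5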;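 note: 0% = enzyme with DMSO and 100% = no enzyme wells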
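Material – human SENP1 catalytic domain · Input – SENP1 enzyme, 20 pM final · Compound dosing – single concentration of 10 µM compound, 0.5% DMSO final · Timing – enzyme reaction for 50 min at room temperature, dark · Measured by – FRET fluorescence in CFP and YFP emission channels · Control set – no-enzyme wells low, DMSO-plus-enzyme wells high control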
Myeloid diff 2: compounds promoting myeloid differentiation; AID 624256; calls only at 10 µM; ER-HoxA9 myeloid progenitors, lysozyme-GFP differentiation, flow cytometry; 360,000 tested, 1% active;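 active = normalized GFP-positive differentiation at or above the plate's own cutoff, the solvent-only control mean plus 3 SD; inconclusive = no clear call, values can overlap the other calls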;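 note: cells exposed to compound for four days before flow analysis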
VLA-4 inh: inhibition in a human VLA-4 binding assay | 330,000 tested, 0.2% active | VLA-4 expressing cells, ligand binding flow cytometry | inhibition, % (about 7 µM as worked out from the volumes in the protocol) | P13612 | AID 2557; in the data active = inhibition above about 50%
Platelet DG rel: platelet dense granule release activity | inhibition, %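 (compounds screened at 7.5 µM in platelet-rich plasma)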 | human platelet-rich plasma, SFLLRN dense granule ATP release, luminescence | AID 1663 | 300,000 tested, 0.22% active;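 active = mean replicate score, as percent of positive control, at or above 50; inconclusive = mean below 50 but at least one replicate at or above 50; inactive = mean and every replicate below 50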
VLA-4 mod pick: confirmation of allosteric modulators of human VLA-4 integrin; AID 2813; shares compounds with VLA-4 inh; U937 cells, HUTS-21 LIBS mAb binding, flow cytometry; LDV ligand present at threefold Kd; 1,300 tested, 2% active; inhibition, % at 6.7 µM; in the data active = inhibition above about 40%;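 note: 0% = ligand without compound and 100% = no ligand background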
* marks the source's active call; other numbers are inactive results; i = inactive; ? = inconclusive; . = not tested or not shown; + = active, no number; ! = not active in a repeat.

SMILES	SENP1 FRET inh	Myeloid diff 2	VLA-4 inh	Platelet DG rel	VLA-4 mod pick
CCOC(=O)c1c(NC(=O)COc2ncnc3sccc23)sc2c1CCC2	-11	i	70*	3	8
O=C1NC(=O)/C(=C/c2cccc(O)c2)N1	-5	i	47	7	-3
Cc1ccc2c(c1)C(=O)N1[C@H]3c4cc(C)ccc4OC[C@@H]3[C@H](c3ccccc3)[C@]1(C)C(=O)N2	-1	+	0	.	.
NC(=O)c1cc(S(=O)(=O)NCCc2ccc(Cl)cc2)cs1	0	i	6	-18	.
Cc1ccc(S(=O)(=O)N2CCCCC2)cc1C(=O)N1C(C)CCCC1C (stereo not given)	0	i	6	.	.
CCn1c2ccccc2c2cc(NC(=O)c3cc(OC)cc(OC)c3)ccc21	0	?	47	-2	32
CCOc1cccc(C2CC(=O)Nc3cc(OC)c(OC)cc32)c1 (stereo not given)	-1	i	51*	7	8
C=C(C)CN(CC)C(=O)CN1C(=O)NC(C)(c2ccc3ccccc3c2)C1=O (stereo not given)	1	i	50*	-2	-13
COc1ccc(-c2nnc3n2N=C(C)CS3)cc1	2	i	20	-2	.
N#CCC(=O)Nc1ccc(C(=O)NCCc2c[nH]c3ccccc23)cc1	-13	.	-5	2	.
CC(OC(=O)c1ccccc1O)C(=O)Nc1cccc(Cl)c1 (stereo not given)	2	i	6	0	1
CCOc1ccc2[nH]c(C(=O)N/N=C/c3ccc(OC)cc3)cc2c1	1	?	56*	4	34
O=C(Cc1c(F)cccc1Cl)N/N=C/c1cccnc1	2	i	9	0	.
C=CCc1cccc(C=Nc2c[nH]c(=O)[nH]c2=O)c1O	-10	i	9	3	.
CN(CC(=O)Nc1ccccc1Br)C(=O)CNC(=O)c1ccc(Oc2ccccc2)cc1	0	+	-3	16	.
CCCC[C@@H]1CNC(=O)C(=O)N1CCCc1cc(OC)c(OC)c(OC)c1	-1	i	58*	0	-1
COc1ccc(-c2csc(Nc3ncccc3C)n2)cc1	1	i	92*	6	-1
O=C(Nc1ccc(F)cc1)C1CCN(C(=O)c2ccc(F)cc2)CC1	2	i	3	.	0
Nc1c(C(=O)CSc2ncccn2)c(=O)[nH]c(=O)n1C1CC1	-2	i	7	.	.
Cc1ccccc1NC(=O)Nc1c(C)n(C)n(-c2ccccc2)c1=O	3	i	4	21	.
COc1cccc(C2CC(=O)Nc3cc(OC)c(OC)c(OC)c32)c1OC (stereo not given)	3	i	2	2	-1
Cc1ccc(NC(=O)c2cc(N3C(=O)C=CC3=O)ccc2N2CCOCC2)cc1Cl	2	i	83*	26	52*
CCN(CC(=O)NCc1ccc(F)cc1)S(=O)(=O)c1ccc(C)cc1	2	i	2	16	2
COc1ccc(C(=O)NC(C)c2nnc(SCC(=O)Nc3nc(C)cs3)n2C)cc1 (stereo not given)	3	i	2	5	0
CCOCCCNC(=O)c1ccc2c(c1)N=C(CC)c1cc(Br)ccc1S2	0	?	33	2	.
COc1ccc(-c2sc3cc(OC)ccc3c2-c2ccc(OCCN3CCOCC3)cc2)cc1	5	i	.	.	0
CCCCOc1cccc(-c2cc(C(=O)NNC(=S)NCC)c3ccccc3n2)c1	6	i	-3	10	.
Cc1nc(-c2ccc(F)cc2)c(CC(=O)N(C)CC(=O)Nc2cccc(F)c2)s1	2	i	.	.	.
Cc1cccc(NC(=O)c2sc3nc4c(c(-c5cccs5)c3c2N)CN(C)CC4)c1	-16	+	-20	18	.
O=S(=O)(Nc1ncccn1)c1cc(Cl)ccc1Cl	0	i	-1	4	-7

Bioassay records (PubChem)
